# Data as given in ChEMBL document CHEMBL5058577, “EUbOPEN Chemogenomics Library 2 (Multiplex)” (2022).
# Test system: Fibroblast
# Experiment: Multiplex assay against human fibroblast
# Assay type: toxicity, cell-based
# Method in brief: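 Four dyes were applied at seeding to live cells: Hoechst33342, BioTracker Green Microtubule Cytoskeleton Dye, MitoTracker Red and Annexin V Alexa Fluor 680. Imaging after compound addition used a CQ1 microscope at 37°C and 5% CO2. CellPathfinder machine-learning gating then sorted cells into Hoechst high-intensity objects or normal cells, normal cells into healthy, pyknosed or fragmented nuclei, and pyknosed cells into mitotic or apoptotic, with tubulin, mitochondrial-mass and membrane-permeability phenotypes given as per cents of healthy-nucleus cells.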
# [1] = 12 h, 1 µM, compound concentration 1 uM, replicate 1
# [2] = 12 h, 1 µM, compound concentration 1 uM, replicate 2
# [3] = 12 h, 10 µM, compound concentration 10 uM, replicate 1
# [4] = 12 h, 10 µM, compound concentration 10 uM, replicate 2
# [5] = 24 h, 1 µM, compound concentration 1 uM, replicate 1
# [6] = 24 h, 1 µM, compound concentration 1 uM, replicate 2
# [7] = 24 h, 10 µM, compound concentration 10 uM, replicate 1
# [8] = 24 h, 10 µM, compound concentration 10 uM, replicate 2
# [9] = 48 h, 1 µM, compound concentration 1 uM, replicate 1
# [10] = 48 h, 1 µM, compound concentration 1 uM, replicate 2
# [11] = 48 h, 10 µM, compound concentration 10 uM, replicate 1
# [12] = 48 h, 10 µM, compound concentration 10 uM, replicate 2
smiles,measurement,setting,value
CCCCC(=O)N(Cc1ccc(-c2ccccc2-c2nnn[nH]2)cc1)[C@H](C(=O)O)C(C)C,Population Apoptotic (%),[1],45%
same,Population Fragmented Nuclei (%),[1],9%
same,Population Healthy Nuclei (%),[1],74%
same,Population Hoechst High Intensity Objects (%),[1],4%
same,Population Membrane Permeable-Phenotype (%),[1],0%
same,Population Mitochondria Different-Phenotype (%),[1],0%
same,Population Mitotic Cells (%),[1],54%
same,Population Normal (%),[1],95%
same,Population Pyknosed Nuclei (%),[1],16%
same,Population Tubulin-Different-Phenotype (%),[1],20%
same,Total Cell Count,[1],143
same,Population Apoptotic (%),[2],44%
same,Population Fragmented Nuclei (%),[2],21%
same,Population Healthy Nuclei (%),[2],54%
same,Population Hoechst High Intensity Objects (%),[2],3%
same,Population Membrane Permeable-Phenotype (%),[2],8%
same,Population Mitochondria Different-Phenotype (%),[2],6%
same,Population Mitotic Cells (%),[2],55%
same,Population Normal (%),[2],96%
same,Population Pyknosed Nuclei (%),[2],24%
same,Population Tubulin-Different-Phenotype (%),[2],36%
same,Total Cell Count,[2],156
same,Population Apoptotic (%),[3],37%
same,Population Fragmented Nuclei (%),[3],20%
same,Population Healthy Nuclei (%),[3],56%
same,Population Hoechst High Intensity Objects (%),[3],0%
same,Population Membrane Permeable-Phenotype (%),[3],3%
same,Population Mitochondria Different-Phenotype (%),[3],3%
same,Population Mitotic Cells (%),[3],62%
same,Population Normal (%),[3],100%
same,Population Pyknosed Nuclei (%),[3],22%
same,Population Tubulin-Different-Phenotype (%),[3],23%
same,Total Cell Count,[3],106
same,Population Fragmented Nuclei (%),[4],27%
same,Population Healthy Nuclei (%),[4],42%
same,Population Hoechst High Intensity Objects (%),[4],3%
same,Population Membrane Permeable-Phenotype (%),[4],11%
same,Population Mitochondria Different-Phenotype (%),[4],11%
same,Population Normal (%),[4],96%
same,Population Pyknosed Nuclei (%),[4],29%
same,Population Tubulin-Different-Phenotype (%),[4],51%
same,Total Cell Count,[4],130
same,Population Apoptotic (%),[5],66%
same,Population Fragmented Nuclei (%),[5],15%
same,Population Healthy Nuclei (%),[5],70%
same,Population Hoechst High Intensity Objects (%),[5],0%
same,Population Membrane Permeable-Phenotype (%),[5],1%
same,Population Mitochondria Different-Phenotype (%),[5],2%
same,Population Mitotic Cells (%),[5],33%
same,Population Normal (%),[5],99%
same,Population Pyknosed Nuclei (%),[5],14%
same,Population Tubulin-Different-Phenotype (%),[5],17%
same,Total Cell Count,[5],146
same,Population Apoptotic (%),[6],38%
same,Population Fragmented Nuclei (%),[6],21%
same,Population Healthy Nuclei (%),[6],52%
same,Population Hoechst High Intensity Objects (%),[6],2%
same,Population Membrane Permeable-Phenotype (%),[6],2%
same,Population Mitochondria Different-Phenotype (%),[6],1%
same,Population Mitotic Cells (%),[6],61%
same,Population Normal (%),[6],97%
same,Population Pyknosed Nuclei (%),[6],25%
same,Population Tubulin-Different-Phenotype (%),[6],25%
same,Total Cell Count,[6],145
same,Population Apoptotic (%),[7],48%
same,Population Fragmented Nuclei (%),[7],18%
same,Population Healthy Nuclei (%),[7],56%
same,Population Hoechst High Intensity Objects (%),[7],2%
same,Population Membrane Permeable-Phenotype (%),[7],0%
same,Population Mitochondria Different-Phenotype (%),[7],1%
same,Population Mitotic Cells (%),[7],51%
same,Population Normal (%),[7],97%
same,Population Pyknosed Nuclei (%),[7],25%
same,Population Tubulin-Different-Phenotype (%),[7],31%
same,Total Cell Count,[7],110
same,Population Apoptotic (%),[8],35%
same,Population Fragmented Nuclei (%),[8],25%
same,Population Healthy Nuclei (%),[8],44%
same,Population Hoechst High Intensity Objects (%),[8],4%
same,Population Membrane Permeable-Phenotype (%),[8],9%
same,Population Mitochondria Different-Phenotype (%),[8],10%
same,Population Mitotic Cells (%),[8],64%
same,Population Normal (%),[8],95%
same,Population Pyknosed Nuclei (%),[8],29%
same,Population Tubulin-Different-Phenotype (%),[8],65%
same,Total Cell Count,[8],130
same,Population Apoptotic (%),[9],80%
same,Population Fragmented Nuclei (%),[9],18%
same,Population Healthy Nuclei (%),[9],71%
same,Population Hoechst High Intensity Objects (%),[9],6%
same,Population Membrane Permeable-Phenotype (%),[9],0%
same,Population Mitochondria Different-Phenotype (%),[9],1%
same,Population Mitotic Cells (%),[9],20%
same,Population Normal (%),[9],93%
same,Population Pyknosed Nuclei (%),[9],10%
same,Population Tubulin-Different-Phenotype (%),[9],17%
same,Total Cell Count,[9],153
same,Population Apoptotic (%),[10],40%
same,Population Fragmented Nuclei (%),[10],27%
same,Population Healthy Nuclei (%),[10],51%
same,Population Hoechst High Intensity Objects (%),[10],3%
same,Population Membrane Permeable-Phenotype (%),[10],1%
same,Population Mitochondria Different-Phenotype (%),[10],3%
same,Population Mitotic Cells (%),[10],59%
same,Population Normal (%),[10],96%
same,Population Pyknosed Nuclei (%),[10],21%
same,Population Tubulin-Different-Phenotype (%),[10],33%
same,Total Cell Count,[10],155
same,Population Apoptotic (%),[11],64%
same,Population Fragmented Nuclei (%),[11],28%
same,Population Healthy Nuclei (%),[11],56%
same,Population Hoechst High Intensity Objects (%),[11],4%
same,Population Membrane Permeable-Phenotype (%),[11],0%
same,Population Mitochondria Different-Phenotype (%),[11],5%
same,Population Mitotic Cells (%),[11],35%
same,Population Normal (%),[11],95%
same,Population Pyknosed Nuclei (%),[11],15%
same,Population Tubulin-Different-Phenotype (%),[11],30%
same,Total Cell Count,[11],112
same,Population Apoptotic (%),[12],57%
same,Population Fragmented Nuclei (%),[12],39%
same,Population Healthy Nuclei (%),[12],39%
same,Population Membrane Permeable-Phenotype (%),[12],7%
same,Population Mitotic Cells (%),[12],42%
same,Population Pyknosed Nuclei (%),[12],20%
same,Population Tubulin-Different-Phenotype (%),[12],69%
same,Total Cell Count,[12],141
